Assay results published in ChEMBL document CHEMBL2413009, “Synthesis and structure activity relationship of imidazo[1,2-a]pyridine-8-carboxamides as a novel antimycobacterial lead series” (Bioorg Med Chem Lett, 2013).
≈ marks a conversion by molar mass, not a printed value.

Columns and labels:
A549 = experiment: Cytotoxicity against human A549 cells; assay type: cell-based
[1] = Aqueous solubility of the compound in 0.1 M sodium phosphate buffer at pH 7.4 after 24 hrs; assay type: physicochemical
[2] = test system: Mycobacterium tuberculosis; experiment: Antimycobacterial activity against Mycobacterium tuberculosis H37Rv ATCC 27294 after 7 days by broth microdilution method; assay type: functional; conditions: H37Rv ATCC 27294, 168 h
[3] = Intrinsic clearance in mouse microsomes; assay type: ADME, Microsome
[4] = Fraction unbound in mouse plasma after 5 hrs by rapid equilibrium dialysis method; assay type: ADME, cell-free
Streptococcus pneumoniae = experiment: Antibacterial activity against Streptococcus pneumoniae by broth microdilution method; assay type: functional
Haemophilus influenzae = experiment: Antibacterial activity against Haemophilus influenzae by broth microdilution method; assay type: functional
Escherichia coli = experiment: Antibacterial activity against Escherichia coli by broth microdilution method; assay type: functional
Staphylococcus aureus = experiment: Antibacterial activity against Staphylococcus aureus by broth microdilution method; assay type: functional
[5] = Fraction unbound in human plasma after 5 hrs by rapid equilibrium dialysis method; assay type: ADME, cell-free
[6] = Intrinsic clearance in human microsomes; assay type: ADME, Microsome
In short: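 Intrinsic clearance was measured in human microsomal preparations and is reported in µl/min/mg.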

[7] = Lipophilicity, log D of the compound in 0.01 M sodium phosphate at pH 7.4 after 5 hrs by shake-flask technique; assay type: physicochemical
[8] = test system: Mycobacterium tuberculosis; experiment: Cidality activity against Mycobacterium tuberculosis H37Rv ATCC 27294 assessed as log reduction in bacterial numbers at 32 ug/mL up to 28 days; assay type: functional
In short: (§1)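 Replicating Mtb grown aerobically in Middlebrook 7H9 broth and exposed to a range of compound concentrations up to 32 µg/mL. Bacterial numbers were followed over time as kill kinetics, and the result is expressed as log reduction in bacterial numbers.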

[9] = test system: Mycobacterium tuberculosis; experiment: Cidality activity against Mycobacterium tuberculosis H37Rv ATCC 27294 assessed as log reduction in bacterial numbers up to 28 days; assay type: functional, organism-based; in short: as §1

SMILES	solubility at 24 h [1]	MIC [2]	further results
COc1ccn2cc(-c3cccc(-c4cncc(O[C@H]5CCOC5)c4)c3)nc2c1C(N)=O	600 µM (≈ 258 µg/mL)	12.5 µM	IC50 (A549): > 100 µM
COc1cncc(-c2cccc(-c3cn4cccc(C(N)=O)c4n3)c2)c1	< 1 µM	0.5 µg/mL	microsomal CLint [3]: 113 µL/min/mg; fraction unbound at 5 h [4]: 0.019
COc1cncc(-c2cncc(-c3cn4cccc(C(N)=O)c4n3)c2)c1	3.5 µM (≈ 1.21 µg/mL)	> 32 µg/mL	–
NC(=O)c1cccn2cc(-c3cccc(-c4cccc(F)c4)c3)nc12	< 1 µM	16 µg/mL	–
CNC(=O)c1cccn2cc(-c3cccc(-c4cncc(OC)c4)c3)nc12	5.5 µM (≈ 1.97 µg/mL)	2 µg/mL	–
COc1cncc(-c2cc(-c3cn4cccc(C(N)=O)c4n3)ccn2)c1	22 µM (≈ 7.6 µg/mL)	16 µg/mL	–
NC(=O)c1cccn2cc(-c3cccc(-c4cncc(OC[C@H]5CCCO5)c4)c3)nc12	5.3 µM (≈ 2.2 µg/mL)	0.25 µg/mL	MIC (Streptococcus pneumoniae): > 200 µM; MIC (Haemophilus influenzae): > 200 µM; MIC (Escherichia coli): > 200 µM; MIC (Staphylococcus aureus): > 200 µM
COc1cncc(-c2cccc(-c3cn4ccc(OC)c(C(N)=O)c4n3)c2)c1	40 µM (≈ 15 µg/mL)	2 µg/mL	fraction unbound at 5 h [5]: 0.02; microsomal CLint [6]: 56 µL/min/mg; microsomal CLint [3]: 48 µL/min/mg; fraction unbound at 5 h [4]: 0.049; logD at 5 h [7]: 2.3
COc1cncc(-c2cccc(-c3nc4c(C(N)=O)cccn4n3)c2)c1	18 µM (≈ 6.22 µg/mL)	2 µg/mL	–
COc1cccc(-c2cccc(-c3cn4cccc(C(N)=O)c4n3)c2)c1	< 1 µM	2 µg/mL	log10cfu [8]: 2; Activity [9]: Dose-dependent effect
COc1ccn2cc(-c3cccc(-c4cncc(OC[C@H]5CCCO5)c4)c3)nc2c1C(N)=O	120 µM (≈ 53.3 µg/mL)	1 µg/mL	–
COc1cncc(-c2cccc(-c3nc4c(C(N)=O)cccc4[nH]3)c2)c1	3 µM (≈ 1.03 µg/mL)	4 µg/mL	–
CN(C)CCOc1cncc(-c2cccc(-c3cn4cccc(C(N)=O)c4n3)c2)c1	320 µM (≈ 128 µg/mL)	16 µg/mL	fraction unbound at 5 h [5]: 0.073; microsomal CLint [6]: 47 µL/min/mg
NC(=O)c1cccn2cc(-c3cccc(-c4cncc(OCCF)c4)c3)nc12	16 µM (≈ 6.02 µg/mL)	0.78 µM	MIC (Streptococcus pneumoniae): > 200 µM; MIC (Haemophilus influenzae): > 200 µM; MIC (Escherichia coli): > 200 µM; MIC (Staphylococcus aureus): > 200 µM; fraction unbound at 5 h [5]: 0.01; IC50 (A549): > 100 µM; microsomal CLint [6]: 75 µL/min/mg; logD at 5 h [7]: 3.7
NC(=O)c1nccn2cc(-c3cccc(-c4cncc(OC[C@H]5CCCO5)c4)c3)nc12	40 µM (≈ 16.6 µg/mL)	6.25 µM	IC50 (A549): > 100 µM
COc1cncc(-c2cccc(-c3cn4cccc(C(=O)N(C)C)c4n3)c2)c1	10 µM (≈ 3.72 µg/mL)	> 32 µg/mL	–
NC(=O)c1cccn2cc(-c3cccc(-c4cncc(OCC(F)F)c4)c3)nc12	< 1 µM	3.12 µM	MIC (Streptococcus pneumoniae): > 200 µM; MIC (Haemophilus influenzae): > 200 µM; MIC (Escherichia coli): > 200 µM; MIC (Staphylococcus aureus): > 200 µM; IC50 (A549): > 100 µM
COc1cncc(-c2cccc(-c3cn4ccnc(C(N)=O)c4n3)c2)c1	10 µM (≈ 3.45 µg/mL)	12.5 µM	IC50 (A549): > 100 µM; microsomal CLint [3]: 58 µL/min/mg; fraction unbound at 5 h [4]: 0.04
COc1cncc(-c2cc(-c3cn4cccc(C(N)=O)c4n3)ccc2F)c1	< 1 µM	> 32 µg/mL	–
COc1cncc(-c2cccc(-c3nc4c(C(N)=O)cccc4o3)c2)c1	2 µM (≈ 0.691 µg/mL)	2 µg/mL	–
CCN(CC)CCNC(=O)c1cccn2cc(-c3cccc(-c4cncc(OC)c4)c3)nc12	> 2460 µM	4 µg/mL	–
